According to ChEMBL document CHEMBL1153420, “Discovery of novel 1-azoniabicyclo[2.2.2]octane muscarinic acetylcholine receptor antagonists” (J Med Chem, 2009):
pIC50, pKi: −log10 of the molar value. The source made the active and inactive calls. The rule behind the calls is not given here.

Key:
[1] = system: Mus musculus; test: Inhibition of methacholine-induced bronchoconstriction in intranasally single dosed conscious BALB/c mouse by plethysmography; format: functional
[2] = system: Mus musculus; test: Inhibition of methacholine-induced bronchoconstriction in intranasally single dosed conscious BALB/c mouse assessed as time to 50% loss of maximum protection at 0.05 ug by plethysmography; format: functional
How it was run: (§1)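 Conscious mice dosed intranasally in 50 µL vehicle (10% DMSO), then methacholine challenge; barometric plethysmography measured enhanced pause (Penh) at times from 15 min to 96 h after dosing; duration taken as time to 50% loss of maximum protection.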

[3] = target: T1, Muscarinic acetylcholine receptor M1 (Homo sapiens, UniProt P11229); test: Antagonist activity at human cloned muscarinic M1 receptor expressed in CHO cells assessed as inhibition of acetylcholine-induced calcium mobilization by single concentration kinetic based-FLIPR assay; format: functional, cell-based; conditions: read-out: pA2 (converted)
T1 sequence (P11229 whole entry): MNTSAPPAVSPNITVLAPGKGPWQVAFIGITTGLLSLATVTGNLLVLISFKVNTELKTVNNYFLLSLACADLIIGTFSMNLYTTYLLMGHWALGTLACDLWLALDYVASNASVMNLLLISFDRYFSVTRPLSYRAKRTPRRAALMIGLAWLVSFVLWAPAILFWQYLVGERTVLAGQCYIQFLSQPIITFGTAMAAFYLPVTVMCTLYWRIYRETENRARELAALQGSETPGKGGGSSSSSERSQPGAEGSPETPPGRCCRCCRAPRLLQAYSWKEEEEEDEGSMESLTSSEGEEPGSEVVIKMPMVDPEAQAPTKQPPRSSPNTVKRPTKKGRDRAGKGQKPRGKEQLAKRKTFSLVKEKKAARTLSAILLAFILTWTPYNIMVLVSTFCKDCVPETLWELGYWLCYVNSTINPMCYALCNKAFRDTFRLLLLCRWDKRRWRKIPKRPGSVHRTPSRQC

[4] = target: T2, Muscarinic acetylcholine receptor M2 (Homo sapiens, UniProt P08172); test: Antagonist activity at human cloned muscarinic M2 receptor expressed in CHO cells assessed as inhibition of acetylcholine-induced calcium mobilization by single concentration kinetic based-FLIPR assay; format: functional, cell-based; conditions: read-out: pA2 (converted)
T2 sequence (P08172 whole entry): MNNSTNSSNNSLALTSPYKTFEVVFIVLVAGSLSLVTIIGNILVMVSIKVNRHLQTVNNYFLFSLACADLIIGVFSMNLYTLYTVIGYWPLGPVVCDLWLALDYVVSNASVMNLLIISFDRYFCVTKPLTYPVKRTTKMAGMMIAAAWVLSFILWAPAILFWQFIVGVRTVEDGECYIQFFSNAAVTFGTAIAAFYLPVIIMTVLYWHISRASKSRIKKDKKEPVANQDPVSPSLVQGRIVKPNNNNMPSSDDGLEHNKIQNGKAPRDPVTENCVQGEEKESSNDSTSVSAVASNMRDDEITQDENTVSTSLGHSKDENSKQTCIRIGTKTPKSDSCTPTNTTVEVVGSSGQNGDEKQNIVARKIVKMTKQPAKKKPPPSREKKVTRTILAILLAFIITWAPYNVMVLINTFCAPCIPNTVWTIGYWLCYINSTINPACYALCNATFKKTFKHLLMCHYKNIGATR

[5] = Clearance in rat plasma at 0.5 mg/kg, iv; format: ADME, organism-based; design: dose 0.5 mg/kg, route intravenous
How it was run: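 Rats received a single intravenous dose of 0.5 mg/kg; systemic plasma clearance was reported in ml/min/kg.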

[6] = target: T3, Muscarinic acetylcholine receptor M3 (Homo sapiens, UniProt P20309); test: Antagonist activity at human muscarinic M3 receptor assessed as offset time for 50% of carbachol-induced human bronchus contraction to return at 10 nM; format: functional
How it was run: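 Human bronchial strips (primary, secondary or tertiary airways, obtained at autopsy) were mounted in organ baths on force-displacement transducers. Strips were preincubated 2 h with 10 nM antagonist, then given increasing carbachol to […]. Antagonist was then removed and tissue superfused with carbachol-containing buffer while tension recovery was tracked. The result is minutes to 50% reversal of blockade (off t50).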
Target sequence in this assay (P20309 whole entry, looked up, the tested form may be a part): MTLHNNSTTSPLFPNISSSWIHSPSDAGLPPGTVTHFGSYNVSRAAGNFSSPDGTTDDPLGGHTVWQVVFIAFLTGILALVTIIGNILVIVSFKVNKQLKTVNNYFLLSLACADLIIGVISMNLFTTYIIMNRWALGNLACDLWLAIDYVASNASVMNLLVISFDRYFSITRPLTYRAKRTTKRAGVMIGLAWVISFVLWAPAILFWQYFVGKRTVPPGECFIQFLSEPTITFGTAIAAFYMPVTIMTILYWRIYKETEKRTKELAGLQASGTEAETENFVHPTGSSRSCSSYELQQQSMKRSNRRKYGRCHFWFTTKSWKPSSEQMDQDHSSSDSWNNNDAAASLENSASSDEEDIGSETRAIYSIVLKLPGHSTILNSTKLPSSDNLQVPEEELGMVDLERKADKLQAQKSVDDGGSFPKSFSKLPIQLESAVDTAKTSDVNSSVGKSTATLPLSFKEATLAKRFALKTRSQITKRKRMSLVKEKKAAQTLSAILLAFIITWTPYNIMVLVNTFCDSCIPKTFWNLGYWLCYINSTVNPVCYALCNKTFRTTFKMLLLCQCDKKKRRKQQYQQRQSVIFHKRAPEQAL

[7] = target: T1, Muscarinic acetylcholine receptor M1; test: Displacement of [3H]N-methyl scopolamine from human cloned muscarinic M1 receptor expressed in CHO cells coexpressing Gqi5 by scintillation proximity assay; format: cell-based
How it was run: (§2)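 Scintillation proximity assay on membranes from CHO cells expressing human M1, M2 or M3 receptors, competing against 0.5 nM [3H]-N-methyl scopolamine; Ki reported as mean of three independent assays.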

[8] = target: T2, Muscarinic acetylcholine receptor M2; test: Displacement of [3H]N-methyl scopolamine from human cloned muscarinic M2 receptor expressed in CHO cells coexpressing Gqi5 by scintillation proximity assay; format: cell-based; how it was run: as §2
[9] = target: T3, Muscarinic acetylcholine receptor M3; test: Antagonist activity at human cloned muscarinic M3 receptor expressed in CHO cells assessed as reversible inhibition of acetylcholine-induced calcium mobilization for 90 mins measured after 180 mins of washout period by FLIPR assay; format: functional, cell-based
How it was run: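 CHO cells expressing cloned human M3 receptors were incubated 90 min with vehicle or 1.0, 10 or 100 nM compound, then washed out for 180 min with 18 buffer changes. Cells were then stimulated with ACh, and calcium mobilization was read by FLIPR. Reversibility was judged from ACh concentration-response curves against no-drug levels.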
Target sequence in this assay (P20309 whole entry, looked up, the tested form may be a part): as above

[10] = target: T3, Muscarinic acetylcholine receptor M3; test: Antagonist activity at human cloned muscarinic M3 receptor expressed in CHO cells assessed as inhibition of acetylcholine-induced calcium mobilization by FLIPR assay; format: functional, cell-based
Target sequence in this assay (P20309 whole entry, the tested form may be a part): as the sequence (P20309 whole entry, looked up, the tested form may be a part) above

[11] = target: T3, Muscarinic acetylcholine receptor M3; test: Antagonist activity at human cloned muscarinic M3 receptor expressed in CHO cells assessed as inhibition of acetylcholine-induced calcium mobilization by single concentration kinetic based-FLIPR assay; format: functional, cell-based; conditions: read-out: pA2 (converted)
Target sequence in this assay (P20309 whole entry, the tested form may be a part): as the sequence (P20309 whole entry, looked up, the tested form may be a part) above

[12] = target: T3, Muscarinic acetylcholine receptor M3; test: Antagonist activity at human muscarinic M3 receptor assessed as inhibition of carbachol-induced bronchus contraction; format: functional; conditions: read-out: pA2 (converted)
Target sequence in this assay (P20309 whole entry, the tested form may be a part): as the sequence (P20309 whole entry, looked up, the tested form may be a part) above

[13] = system: Mus musculus; test: Inhibition of methacholine-induced bronchoconstriction in intranasally single dosed conscious BALB/c mouse assessed as time to 50% loss of maximum protection at 0.5 ug by plethysmography; format: functional; how it was run: as §1
[14] = Clearance in rat plasma at 3.5 mg/kg, iv; format: ADME, organism-based; design: dose 3.5 mg/kg, route intravenous
How it was run: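 Systemic plasma clearance in rat after intravenous dosing.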

[15] = target: T3, Muscarinic acetylcholine receptor M3; test: Displacement of [3H]N-methyl scopolamine from human cloned muscarinic M3 receptor expressed in CHO cells coexpressing Gqi5 by scintillation proximity assay; format: cell-based
Target sequence in this assay (P20309 whole entry, the tested form may be a part): as the sequence (P20309 whole entry, looked up, the tested form may be a part) above

Row | SMILES | pIC50 [10] | Kb [11] | other results
1 | OC(c1ccccc1)(c1ccccc1)C12CC[N+](CCOCc3ccccc3)(CC1)CC2.[Br-] [UMECLIDINIUM BROMIDE] |  |  | ED50 [1]: 0.02 µg; Activity [2]: >48 h; Kb [3]: 0.316 nM; Kb [4]: 0.0316 nM; clearance [5]: 92 mL/min/kg; Activity [6]: 145 min; pKi [7]: 9.80; pKi [8]: 9.82; Activity [9]: Active
2 | OC(c1cccc(F)c1)(c1cccc(F)c1)C12CC[N+](CCOCc3ccccc3)(CC1)CC2 | > 8.00 | 0.251 nM | 
3 | OC(c1ccccc1)(c1ccccc1)C12CC[N+](CCCCc3ccccc3)(CC1)CC2 | > 8.00 | 0.501 nM | 
4 | COc1cccc(C(O)(c2cccc(OC)c2)C23CC[N+](CCOCc4ccccc4)(CC2)CC3)c1 | 7.77 |  | 
5 | OC(c1ccccc1)(c1ccccc1)C12CC[N+](CCOCc3ccccc3Br)(CC1)CC2 | 7.66 | 3.16 nM | 
6 | OC(c1ccccc1)(c1ccccc1)C12CC[N+](CCOCc3ccc(Br)cc3)(CC1)CC2 | > 8.00 | 0.0398 nM | 
7 | OC(c1ccccc1)(c1ccccc1)C12CC[N+](CCCCCOc3ccccc3)(CC1)CC2 | 6.51 |  | 
8 | CCCC[N+]12CCC(C(O)(c3ccccc3)c3ccccc3)(CC1)CC2 | 6.87 |  | 
9 | Cc1cccc(COCC[N+]23CCC(C(O)(c4ccccc4)c4ccccc4)(CC2)CC3)c1 | > 8.00 | 0.1 nM | 
10 | OC(CC1CN2CCC1CC2)(c1ccccc1)c1ccccc1 (stereo not drawn) | 6.84 |  | 
11 | C[N+]12CCC(C(O)(c3ccccc3)c3ccccc3)(CC1)CC2 | 6.03 |  | 
12 | OC(c1ccccc1)(c1ccccc1)C12CC[N+](CCOCc3ccc(Cl)cc3)(CC1)CC2 | > 8.00 | 0.0631 nM | 
13 | Cc1ccc(COCC[N+]23CCC(C(O)(c4ccccc4)c4ccccc4)(CC2)CC3)cc1 | > 8.00 | 0.0398 nM | 
14 | CC(C)(C)c1ccc(COCC[N+]23CCC(C(O)(c4ccccc4)c4ccccc4)(CC2)CC3)cc1 | 7.41 |  | 
15 | OCC[N+]12CCC(C(O)(c3ccccc3)c3ccccc3)(CC1)CC2 | 6.31 |  | 
16 | OC(c1ccccc1)(c1ccccc1)C12CC[N+](CCCOc3ccccc3)(CC1)CC2.[Br-] | > 8.00 |  | Kb [12]: 1.26 nM; ED50 [1]: 0.08 µg; Activity [13]: 34 h; Kb [3]: 3.16 nM; Kb [4]: 1.26 nM; clearance [14]: 37 mL/min/kg; Activity [6]: 57 min; pKi [7]: 9.19; pKi [8]: 9.03; pKi [15]: 9.89; Activity [9]: inactive
17 | OC(c1ccccc1)(c1ccccc1)C1C[N+]2(CCc3ccccc3)CCC1CC2 (stereo not drawn) | 5.55 |  | 
18 | OC(c1ccc(F)cc1)(c1ccc(F)cc1)C12CC[N+](CCOCc3ccccc3)(CC1)CC2 | > 8.00 | 0.0631 nM | 
19 | OC(c1ccccc1)(c1ccccc1)C12CC[N+](CCOCc3cccc(F)c3)(CC1)CC2 | > 8.00 | 0.0251 nM | 
20 | OC(c1ccccc1)(c1ccccc1)C12CC[N+](CCOCc3cccc(Br)c3)(CC1)CC2 | > 8.00 | 0.126 nM | 
21 | OC(c1ccccc1)(c1ccccc1)C12CC[N+](CCOc3ccccc3)(CC1)CC2 | > 8.00 | 0.794 nM | 
22 | OC(c1ccccc1)(c1ccccc1)C1CN2CCC1CC2 (stereo not drawn) | 5.96 |  | 

Row | SMILES | pIC50 [10] | Kb [11] | other results
23 | COc1cccc(COCC[N+]23CCC(C(O)(c4ccccc4)c4ccccc4)(CC2)CC3)c1 | > 8.00 | 2 nM | 
24 | OC(c1ccccc1)(c1ccccc1)C12CC[N+](CCOCc3ccccc3F)(CC1)CC2 | > 8.00 | 0.0398 nM | 
25 | CC[N+]12CCC(C(O)(c3ccccc3)c3ccccc3)(CC1)CC2 | 6.98 |  | 
26 | COCC[N+]12CCC(C(O)(c3ccccc3)c3ccccc3)(CC1)CC2 | 7.52 |  | 
27 | COc1ccc(C(O)(c2ccc(OC)cc2)C23CC[N+](CCOCc4ccccc4)(CC2)CC3)cc1 | 7.44 |  | 
28 | NCC[N+]12CCC(C(O)(c3ccccc3)c3ccccc3)(CC1)CC2 | 6.07 | 0.398 nM | 
29 | OC(c1ccccc1)(c1ccccc1)C12CC[N+](CCc3ccccc3)(CC1)CC2 | 7.06 |  | 
30 | N#Cc1ccc(COCC[N+]23CCC(C(O)(c4ccccc4)c4ccccc4)(CC2)CC3)cc1 | > 8.00 | 0.398 nM | 
31 | OC(c1ccccc1)(c1ccccc1)C12CCN(CC1)CC2 | 5.97 |  | 
32 | N#Cc1ccccc1COCC[N+]12CCC(C(O)(c3ccccc3)c3ccccc3)(CC1)CC2 | 5.27 |  | 
33 | OC(c1ccccc1)(c1ccccc1)C12CC[N+](CCOCc3ccccc3)(CC1)C2 | > 8.00 | 0.398 nM | 
34 | OC(c1ccccc1)(c1ccccc1)C1CC2CCN1CC2 (stereo not drawn) | 5.18 |  | 
35 | COCCC[N+]12CCC(C(O)(c3ccccc3)c3ccccc3)(CC1)CC2 | 6.08 |  | 
36 | N#CC(c1ccccc1)(c1ccccc1)C12CC[N+](CCOCc3ccccc3)(CC1)C2 | > 8.00 | 0.501 nM | 
37 | CCC[N+]12CCC(C(O)(c3ccccc3)c3ccccc3)(CC1)CC2 | 6.68 |  | 
38 | OC(c1ccccc1)(c1ccccc1)C12CC[N+](CCCCOc3ccccc3)(CC1)CC2 | 8.02 | 10 nM | 
39 | OC(c1ccccc1)(c1ccccc1)C12CC[N+](CC3CC3)(CC1)CC2 | 5.71 |  | 
40 | Cc1ccc(C(O)(c2ccc(C)cc2)C23CC[N+](CCOCc4ccccc4)(CC2)CC3)cc1 | 7.92 |  | 
41 | Cc1ccccc1COCC[N+]12CCC(C(O)(c3ccccc3)c3ccccc3)(CC1)CC2 | 7.89 | 3.98 nM | 
42 | OC(CC1C[N+]2(CCc3ccccc3)CCC1CC2)(c1ccccc1)c1ccccc1 (stereo not drawn) | 6.91 |  | 
43 | OC(c1ccccc1)(c1ccccc1)C12CC[N+](CCOCc3ccc(F)cc3)(CC1)CC2 | > 8.00 | 0.0794 nM | 
44 | OCCC[N+]12CCC(C(O)(c3ccccc3)c3ccccc3)(CC1)CC2 | 4.53 |  | 
